Laboratory results from ChEMBL document CHEMBL1123028, “Synthesis and biological effects of novel thiocolchicines. 3. Evaluation of N-acyldeacetylthiocolchicines, N-(alkoxycarbonyl) deacetylthiocolchicines, and O-ethyldemethylthiocolchicines. New synthesis of thiodemecolcine and antileukemic effects of 2-demethyl- and 3-demethylthiocolchicine” (J Med Chem, 1985).

Experiments:
[1] = (§1) Lethal dose after the intraperitoneal injection in a group of 10 mice; format: toxicity, organism-based; conditions: mouse, in vivo, ip
Procedure, shortened: (§2)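 NIH general purpose mice (ca. 20 g) were given a single ip injection in an Emulphor EL-620 mixture. Groups of 10 were used at each of usually at least five dose levels. One set of 10 mice received the emulphor mixture alone as a control for each compound. Survivors were counted 7 days after injection, and LD50 (mg/kg) with 95% confidence interval was derived by probit analysis.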

[2] = species: Mus musculus; test: Compound was evaluated for the antitumor activity against P388 lymphocytic leukemia in mice;T/C=days test animal live/days control animals live x100); format: functional
Procedure, shortened: (§3)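 P388 lymphocytic leukemia implanted ip in mice, run to NCI Developmental Therapeutics Program protocols. Treatment given on a QD1 × 9 schedule. T/C = median survival time of treated animals / median survival time of untreated controls × 100. Value reported at the dose level giving the highest T/C. Activity requires duplicate tests with T/C ≥ 120%; a reproducible T/C ≥ 175% counts as significant.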

[3] = species: Mus musculus; test: Antitumor activity against P388 lymphocytic leukemia in mice; format: functional; procedure, shortened: as §3
[4] = species: Mus musculus; test: MED(minimum effective dose) against P388 lymphocytic leukemia in mice; this dose produced T/C greater than the threshold value of 125; format: functional; parameters: unit: mg/kg
Procedure, shortened: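 P388 leukemia implanted ip in mice, treated on a QD1 × 9 schedule under NCI Developmental Therapeutics Program protocols. Minimum effective dose (mg/kg) taken as the lowest dose giving T/C, as survival of treated versus control animals × 100, above the threshold of 125.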

[5] = species: Mus musculus; test: Compound was evaluated for the antitumor activity against P388 lymphocytic leukemia in mice; format: functional; procedure, shortened: as §3
[6] = species: Mus musculus; test: Compound was evaluated for the antitumor activity against P388 lymphocytic leukemia in mice; T/C = (days test animal live/days control animals live x100); format: functional; procedure, shortened: as §3
[7] = species: Mus musculus; test: Compound was evaluated for the antitumor activity against P388 lymphocytic leukemia in mice; T/C = days test animal live/days control animals live x100; format: functional; procedure, shortened: as §3
[8] = system: Mus musculus; test: as §1; format: toxicity, organism-based; conditions: in vivo, ip; procedure, shortened: as §2

SMILES	LD50 [1] [mg/kg]	T/C [2]	Dose [3] [mg/kg]	MED [4]	T/C [5]	T/C [6]	T/C [7]	Binding [8] [mg/kg]
CCOCC(=O)N[C@H]1CCc2cc(OC)c(OC)c(OC)c2-c2ccc(SC)c(=O)cc21	5.1	229	1.5	0.38				
COc1cc2c(c(OC)c1OC)-c1ccc(SC)c(=O)cc1[C@@H](NC(=O)Oc1ccccc1)CC2	> 50		5	2.5	164			
C=COC(=O)N[C@H]1CCc2cc(OC)c(OC)c(OC)c2-c2ccc(SC)c(=O)cc21	87.5		3	1.5		152		
COc1c(O)cc2c(c1OC)-c1ccc(SC)c(=O)cc1[C@@H](NC(C)=O)CC2			5	1.25	194			
COc1cc2c(c(OC)c1OC)-c1ccc(SC)c(=O)cc1[C@@H](NC=O)CC2	58.2		0.75	<0.75	171			
COc1cc2c(c(OC)c1O)-c1ccc(SC)c(=O)cc1[C@@H](NC(C)=O)CC2	68.1		10	2.5	148			
COc1cc2c(c(OC)c1OC)-c1ccc(SC)c(=O)cc1[C@@H](N(C)C(=O)C(F)(F)F)CC2	18.6		10	5		145		
CCCC(=O)N[C@H]1CCc2cc(OC)c(OC)c(OC)c2-c2ccc(SC)c(=O)cc21			1.5	0.19	231			
CCOC(=O)N[C@H]1CCc2cc(OC)c(OC)c(OC)c2-c2ccc(SC)c(=O)cc21			1.5	0.38			172	
CCCCOC(=O)N[C@H]1CCc2cc(OC)c(OC)c(OC)c2-c2ccc(SC)c(=O)cc21	81		3	<3		142		
COc1cc2c(c(OC)c1OC)-c1ccc(OC)c(=O)cc1[C@@H](NC(C)=O)CC2 [COLCHICINE]			0.5	0.06	245			
COc1cc2c(c(OC)c1OC)-c1ccc(SC)c(=O)cc1[C@@H](NC(=O)C(F)(F)F)CC2	0.9		0.62	0.32	148			
COc1cc2c(c(OC)c1OC)-c1ccc(SC)c(=O)cc1[C@@H](NC(=O)c1ccccc1)CC2	40		2.5	<2.5		155		
COc1cc2c(c(OC)c1OC)-c1ccc(SC)c(=O)cc1[C@@H](NC(C)=O)CC2 [THIOCOLCHICINE]			0.18	0.05	193			
CN[C@H]1CCc2cc(OC)c(OC)c(OC)c2-c2ccc(SC)c(=O)cc21			100	50		131		> 100
